Source: ChEMBL document CHEMBL1152865, “Synthesis and antimycobacterial activities of novel 6-nitroquinolone-3-carboxylic acids” (Eur J Med Chem, 2009)
Converted amounts (≈) assume the structure as drawn.

Tests used:
Mus musculus [1] = assay: Phototoxicity in Swiss albino mouse exposed to 4 hrs of 18 J/cm'2 UV light irradiation assessed as erythema at 140 mg/kg, po after 96 hrs; assay type: organism-based; design: dose 140 mg/kg, route oral; conditions: in vivo
Summary of the method: (§1)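 Female Swiss albino mice about 2 months old, 20-25 g, fasted at least 18 h, six per group. Single oral gavage of 140 mg/kg; vehicle 0.5% aqueous sodium carboxymethylcellulose at 10 ml/kg; lomefloxacin HCl 140 mg/kg as positive control. UVA for 4 h (about 18 J/cm²) from dosing. Both ears scored for erythema, edema and thickness pre-dose, at 4 h, and at about 24, 48, 72 and 96 h.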

Mus musculus [2] = assay: Phototoxicity in Swiss albino mouse exposed to 4 hrs of 18 J/cm'2 UV light irradiation assessed as erythema at 140 mg/kg, po after 48 hrs; assay type: organism-based; design: dose 140 mg/kg, route oral; conditions: in vivo; summary of the method: as §1
Mus musculus [3] = assay: Phototoxicity in Swiss albino mouse exposed to 4 hrs of 18 J/cm'2 UV light irradiation assessed as ear thickness at 140 mg/kg, po after 96 hrs; assay type: organism-based; design: dose 140 mg/kg, route oral; conditions: in vivo; summary of the method: as §1
Mus musculus [4] = assay: Phototoxicity in Swiss albino mouse exposed to 4 hrs of 18 J/cm'2 UV light irradiation assessed as erythema at 140 mg/kg, po after 72 hrs; assay type: organism-based; design: dose 140 mg/kg, route oral; conditions: in vivo; summary of the method: as §1
Mus musculus [5] = assay: Phototoxicity in Swiss albino mouse exposed to 4 hrs of 18 J/cm'2 UV light irradiation assessed as erythema at 140 mg/kg, po after 24 hrs; assay type: organism-based; design: dose 140 mg/kg, route oral; conditions: in vivo; summary of the method: as §1
Mus musculus [6] = assay: Phototoxicity in Swiss albino mouse exposed to 4 hrs of 18 J/cm'2 UV light irradiation assessed as ear thickness at 140 mg/kg, po after 72 hrs; assay type: organism-based; design: dose 140 mg/kg, route oral; conditions: in vivo; summary of the method: as §1
Mus musculus [7] = assay: Phototoxicity in Swiss albino mouse assessed as erythema at 140 mg/kg, po after 4 hrs of 18 J/cm'2 UV light irradiation; assay type: organism-based; design: dose 140 mg/kg, route oral; conditions: in vivo; summary of the method: as §1
Mus musculus [8] = assay: Phototoxicity in Swiss albino mouse exposed to 4 hrs of 18 J/cm'2 UV light irradiation assessed as erythema at 140 mg/kg, po; assay type: organism-based; design: dose 140 mg/kg, route oral; conditions: in vivo; summary of the method: as §1
Mus musculus [9] = assay: Phototoxicity in Swiss albino mouse exposed to 4 hrs of 18 J/cm'2 UV light irradiation assessed as ear thickness at 140 mg/kg, po after 48 hrs; assay type: organism-based; design: dose 140 mg/kg, route oral; conditions: in vivo; summary of the method: as §1
Mus musculus [10] = assay: Phototoxicity in Swiss albino mouse exposed to 4 hrs of 18 J/cm'2 UV light irradiation assessed as ear thickness at 140 mg/kg, po after 24 hrs; assay type: organism-based; design: dose 140 mg/kg, route oral; conditions: in vivo; summary of the method: as §1
Mus musculus [11] = assay: Phototoxicity in Swiss albino mouse assessed as ear thickness at 140 mg/kg, po measured after 4 hrs of 18 J/cm'2 UV light irradiation; assay type: organism-based; design: dose 140 mg/kg, route oral; conditions: in vivo; summary of the method: as §1
Mus musculus [12] = assay: Phototoxicity in Swiss albino mouse exposed to 18 J/cm'2 UV light irradiation assessed as ear thickness at 140 mg/kg, po; assay type: organism-based; design: dose 140 mg/kg, route oral; conditions: in vivo; summary of the method: as §1
[13] = tested on: Mycobacterium tuberculosis; assay: Antimycobacterial activity against Mycobacterium tuberculosis ATCC 35801 infected in CD1 mouse assessed as bacterial load in lungs at 50 mg/kg, ip administered 10 days postinfection for 10 days measured after 35 days of infection; assay type: functional; conditions: route intraperitoneal
Summary of the method: (§2)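 Six-week-old female CD-1 mice, six per group, infected intravenously via the caudal vein with approximately 10⁷ viable M. tuberculosis ATCC 35801. Intraperitoneal treatment ran days 10–20 post-infection. At day 35, spleen and right lung were homogenized, serially 10-fold diluted and plated on 7H10 agar, incubated 37 °C, 4 weeks. Log CFU compared with vehicle-treated controls.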

[14] = tested on: Mycolicibacterium smegmatis; assay: Antibacterial activity against Mycobacterium smegmatis ATCC 14468 by agar dilution method; assay type: functional
Summary of the method: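 Agar dilution on Middlebrook 7H11 agar with OADC supplement, following an NCCLS-type procedure; MIC read in duplicate.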

[15] = tested on: Mycobacterium tuberculosis; assay: Antimycobacterial activity against Mycobacterium tuberculosis ATCC 35801 infected in CD1 mouse assessed as bacterial load in spleen at 50 mg/kg, ip administered 10 days postinfection for 10 days measured after 35 days of infection; assay type: functional; conditions: route intraperitoneal; summary of the method: as §2
[16] = Cytotoxicity against african green monkey Vero cells after 72 hrs by MTT assay; assay type: cell-based; conditions: chlorocebus sabaeus
Summary of the method: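 Cells exposed to compound for 72 h; viability from cellular MTT conversion to formazan; CC50 derived.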

[17] = tested on: Mycobacterium tuberculosis; assay: Antibacterial activity against Mycobacterium tuberculosis H37Rv by agar dilution method; assay type: functional
Summary of the method: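 Agar dilution in Middlebrook 7H11 agar supplemented with OADC, following an approach similar to NCCLS guidance. MIC determined in duplicate.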

[18] = Inhibition of Mycobacterium smegmatis DNA gyrase assessed as inhibition of relaxed circular pUC18 supercoiling activity by agarose gel electrophoresis; design: species or system Mycolicibacterium smegmatis
Summary of the method: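 Gyrase purified from M. smegmatis, pre-incubated with compound in DMSO. Then 400 ng relaxed pUC18 added in 35 mM Tris-HCl pH 7.5, 5 mM MgCl2, 25 mM potassium glutamate, 2 mM spermidine, 2 mM ATP, BSA, yeast tRNA and 5% glycerol. Incubated 30 min at 37 °C; read-out by agarose gel electrophoresis. Ciprofloxacin and 5% DMSO reactions run as controls.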

[19] = tested on: Mycobacterium tuberculosis; assay: Antimycobacterial activity against Mycobacterium tuberculosis ATCC 35801 infected in CD1 mouse assessed as bacterial load in spleen at 25 mg/kg, ip administered 10 days postinfection for 10 days measured after 35 days of infection; assay type: functional; conditions: route intraperitoneal; summary of the method: as §2
[20] = tested on: Mycobacterium tuberculosis; assay: Antimycobacterial activity against Mycobacterium tuberculosis ATCC 35801 infected in CD1 mouse assessed as bacterial load in lungs at 25 mg/kg, ip administered 10 days postinfection for 10 days measured after 35 days of infection; assay type: functional; conditions: route intraperitoneal; summary of the method: as §2

| Compound | Activity (Mus musculus [1]) | Activity (Mus musculus [2]) | Activity (Mus musculus [3]) | Activity (Mus musculus [4]) | Activity (Mus musculus [5]) | Activity (Mus musculus [6]) | Activity (Mus musculus [7]) | Activity (Mus musculus [8]) | Activity (Mus musculus [9]) | Activity (Mus musculus [10]) | Activity (Mus musculus [11]) | Activity (Mus musculus [12]) | log10cfu [13] | MIC [14] | log10cfu [15] | CC50 at 72 h [16] | MIC [17] | IC50 [18] | log10cfu [19] | log10cfu [20] |
| --- | --- | --- | --- | --- | --- | --- | --- | --- | --- | --- | --- | --- | --- | --- | --- | --- | --- | --- | --- | --- |
| CCn1cc(C(=O)O)c(=O)c2cc(F)c(N3CCNC(C)C3)c(F)c21 (stereo not given) [LOMEFLOXACIN] | Toxic | Toxic | 0.6 mm | Toxic | Toxic | 0.64 mm | Toxic | Non-toxic | 0.53 mm | 0.48 mm | 0.4 mm | 0.31 mm | – | – | – | – | – | – | – | – |
| COc1c(N2CCNC(C)C2)c(F)cc2c(=O)c(C(=O)O)cn(C3CC3)c12 (stereo not given) [GATIFLOXACIN] | – | – | – | – | – | – | – | – | – | – | – | – | 6.02 | 2.08 µM (≈ 0.781 µg/mL) | 6.92 | > 155 µM | 1.04 µM (≈ 0.39 µg/mL) | – | – | – |
| O=C(O)c1cn(C2CC2)c2cc(N3CCN(Cc4ccc5c(c4)OCO5)CC3)c([N+](=O)[O-])cc2c1=O | Non-toxic | Non-toxic | 0.29 mm | Non-toxic | Non-toxic | 0.31 mm | Non-toxic | Non-toxic | 0.28 mm | 0.28 mm | 0.27 mm | 0.25 mm | 5.21 | 0.79 µM (≈ 0.389 µg/mL) | 4.87 | 127 µM | 0.08 µM (≈ 0.0394 µg/mL) | 30 µg/mL (≈ 60.9 µM) | – | – |
| CN1CCN(c2cc3c(cc2[N+](=O)[O-])c(=O)c(C(=O)O)cn3C2CC2)CC1c1ccccc1 (stereo not given) | Non-toxic | Non-toxic | 0.34 mm | Non-toxic | – | 0.32 mm | Non-toxic | Non-toxic | 0.32 mm | 0.3 mm | 0.31 mm | 0.3 mm | – | 0.87 µM (≈ 0.39 µg/mL) | – | 136 µM | 0.2 µM (≈ 0.0897 µg/mL) | 30 µg/mL (≈ 66.9 µM) | – | – |
| NNC(=O)c1ccncc1 [ISONIAZID] | – | – | – | – | – | – | – | – | – | – | – | – | – | 45.6 µM (≈ 6.25 µg/mL) | – | > 456 µM | 0.36 µM (≈ 0.0494 µg/mL) | – | 4.71 | 5.86 |
